Results as given in ChEMBL document CHEMBL1159121, “Synthesis, in vitro structure-activity relationship, and in vivo studies of 2-arylthiazolidine-4-carboxylic acid amides as anticancer agents” (Bioorg Med Chem, 2010).

Legend:
CCRF-CEM = experiment: Growth inhibition of human CCRF-CEM cells; type: functional
RXF 393 = experiment: Growth inhibition of human RXF393 cells; type: functional
SK-MEL-28 = experiment: Growth inhibition of human SK-MEL-28 cells; type: functional
SK-MEL-5 = experiment: Growth inhibition of human SK-MEL-5 cells; type: functional
OVCAR-8 = experiment: Growth inhibition of human OVCAR8 cells; type: functional
U-251 = experiment: Growth inhibition of human U251 cells; type: functional
LOX IMVI = experiment: Growth inhibition of human LOXIMVI cells; type: functional
HCT-15 = experiment: Growth inhibition of human HCT15 cells; type: functional
UACC-62 = experiment: Growth inhibition of human UACC62 cells; type: functional
PC-3 = experiment: Growth inhibition of human PC3 cells; type: functional
MDA-MB-231 = experiment: Growth inhibition of human MDA-MB-231 cells; type: functional
HL-60(TB) = experiment: Growth inhibition of human HL-60(TB) cells; type: functional
OVCAR-5 = experiment: Growth inhibition of human OVCAR5 cells; type: functional
RH7777 = experiment: Cytotoxicity against rat RH7777 cells after 96 hrs by SRB assay; type: cell-based; settings: RH7777, 96 h
In short: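 Prostate lines in RPMI1640/10% FBS; RH7777 in DMEM/10% FBS. Cells TCA-fixed, stained with 0.4% SRB, absorbance read at 540 nm. IC50 from nonlinear regression of % survival against concentration.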

DU-145 = experiment: Growth inhibition of human DU145 cells; type: functional
SR = experiment: Growth inhibition of human SR cells; type: functional
HCC 2998 = experiment: Growth inhibition of human HCC2998 cells; type: functional
NCI-H226 = experiment: Growth inhibition of human NCI-H226 cells; type: functional
SF-268 = experiment: Growth inhibition of human SF268 cells; type: functional
NCI/ADR-RES = experiment: Growth inhibition of human NCI/ADR-RES cells; type: functional
HCT-116 = experiment: Growth inhibition of human HCT116 cells; type: functional
SW-620 = experiment: Growth inhibition of human SW620 cells; type: functional
SNB-75 = experiment: Growth inhibition of human SNB75 cells; type: functional
UO-31 = experiment: Growth inhibition of human UO31 cells; type: functional
SF-539 = experiment: Growth inhibition of human SF539 cells; type: functional
SN12C = experiment: Growth inhibition of human SN12C cells; type: functional
[1] = Growth inhibition of human Hs 578T cells; type: functional
ACHN = experiment: Growth inhibition of human ACHN cells; type: functional
NCI-H522 = experiment: Growth inhibition of human NCI-H522 cells; type: functional
786-0 = experiment: Growth inhibition of human 786-0 cells; type: functional
MDA-MB-435 = experiment: Growth inhibition of human MDA-MB-435 cells; type: functional
NCI-H322M = experiment: Growth inhibition of human NCI-H322M cells; type: functional
[2] = Cytotoxicity against human fibroblasts after 48 hrs by SRB assay; type: cell-based; settings: Fibroblast
In short: (§1)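 Melanoma lines and control fibroblasts grown at 37 °C, 5% CO2, then exposed to a wide concentration range for 48 h in round-bottom 96-well plates. Fixed with 10% TCA, stained with SRB, protein read at 560 nm. IC50 (50% growth inhibition versus untreated) obtained by nonlinear regression.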

OVCAR-3 = experiment: Growth inhibition of human OVCAR-3 cells; type: functional
HT-29 = experiment: Growth inhibition of human HT-29 cells; type: functional
EKVX = experiment: Growth inhibition of human EKVX cells; type: functional
MOLT-4 = experiment: Growth inhibition of human MOLT4 cells; type: functional
[3] = Antiproliferative activity against human WM164 cells after 48 hrs by SRB assay; type: functional, cell-based; settings: WM164, 48 h; in short: as §1
SF-295 = experiment: Growth inhibition of human SF295 cells; type: functional
SNB-19 = experiment: Growth inhibition of human SNB19 cells; type: functional
[4] = Antiproliferative activity against mouse B16-F1 cells after 48 hrs by SRB assay; type: functional, cell-based; settings: B16-F1, 48 h; in short: as §1
[5] = read-out: LC50 (the source's name)

With `CCCCCCCCCCCCCCCCCCNC(=O)[C@@H]1CSC(c2ccccc2)N1` (mixture of isomers) the GI50 (CCRF-CEM) was 0.56 µM, the TGI (CCRF-CEM) was 2.1 µM and the CC50 (CCRF-CEM; [5]) was 6.5 µM. It also gave a GI50 (RXF 393) of 1.55 µM, a TGI (RXF 393) of 3.01 µM and a CC50 (RXF 393; [5]) of 5.85 µM. It also gave a GI50 (SK-MEL-28) of 1.49 µM, a TGI (SK-MEL-28) of 2.81 µM and a CC50 (SK-MEL-28; [5]) of 5.3 µM. It also gave a GI50 (SK-MEL-5) of 1.92 µM, a TGI (SK-MEL-5) of 3.63 µM and a CC50 (SK-MEL-5; [5]) of 6.87 µM. The GI50 (OVCAR-8) was 2.24 µM, the TGI (OVCAR-8) was 6.14 µM and the CC50 (OVCAR-8; [5]) was greater than 100 µM. The GI50 (U-251) was 1.8 µM, the TGI (U-251) was 3.19 µM and the CC50 (U-251; [5]) was 5.65 µM. The GI50 (LOX IMVI) was 1.23 µM, the TGI (LOX IMVI) was 2.59 µM and the CC50 (LOX IMVI; [5]) was 5.48 µM. The GI50 (HCT-15) was 10.9 µM, the TGI (HCT-15) was 22.7 µM and the CC50 (HCT-15; [5]) was 47.7 µM. For the same compound, the GI50 (UACC-62) was 2.14 µM, the TGI (UACC-62) was 3.78 µM and the CC50 (UACC-62; [5]) was 6.68 µM. It also gave a GI50 (PC-3) of 2.97 µM, a TGI (PC-3) of 10.7 µM and a CC50 (PC-3; [5]) of 32.8 µM. For the same compound, the GI50 (MDA-MB-231) was 1.61 µM, the TGI (MDA-MB-231) was 3.12 µM and the CC50 (MDA-MB-231; [5]) was 6.05 µM. The GI50 (HL-60(TB)) was 2.03 µM, the TGI (HL-60(TB)) was 3.8 µM and the CC50 (HL-60(TB); [5]) was 7.11 µM. For the same compound, the GI50 (OVCAR-5) was 1.91 µM, the TGI (OVCAR-5) was 3.32 µM and the CC50 (OVCAR-5; [5]) was 5.76 µM. For the same compound, the IC50 (RH7777) was greater than 20 µM, the GI50 (DU-145) was 3.78 µM and the TGI (DU-145) was 15.7 µM. For the same compound, the CC50 (DU-145; [5]) was 39.6 µM, the GI50 (SR) was 0.49 µM and the TGI (SR) was 1.79 µM. It also gave a CC50 (SR; [5]) of 6.79 µM, a GI50 (HCC 2998) of 0.54 µM and a TGI (HCC 2998) of 1.8 µM. For the same compound, the CC50 (HCC 2998; [5]) was 4.24 µM, the GI50 (NCI-H226) was 2.06 µM and the TGI (NCI-H226) was 3.83 µM. The CC50 (NCI-H226; [5]) was 7.11 µM, the GI50 (SF-268) was 1.2 µM and the TGI (SF-268) was 2.57 µM. The CC50 (SF-268; [5]) was 5.53 µM, the GI50 (NCI/ADR-RES) was 2.02 µM and the TGI (NCI/ADR-RES) was 3.85 µM. For the same compound, the CC50 (NCI/ADR-RES; [5]) was 7.37 µM, the GI50 (HCT-116) was 1.31 µM and the TGI (HCT-116) was 2.58 µM. It also gave a CC50 (HCT-116; [5]) of 5.08 µM, a GI50 (SW-620) of 1.18 µM and a TGI (SW-620) of 2.4 µM. The CC50 (SW-620; [5]) was 4.9 µM, the GI50 (SNB-75) was 2.64 µM and the TGI (SNB-75) was 4.15 µM. The CC50 (SNB-75; [5]) was 6.54 µM, the GI50 (UO-31) was 2.31 µM and the TGI (UO-31) was 5.38 µM. For the same compound, the CC50 (UO-31; [5]) was 16.3 µM, the GI50 (SF-539) was 1.72 µM and the TGI (SF-539) was 3.09 µM. The CC50 (SF-539; [5]) was 5.56 µM, the GI50 (SN12C) was 1.94 µM and the TGI (SN12C) was 3.35 µM. The CC50 (SN12C; [5]) was 5.79 µM, the GI50 [1] was 1.82 µM and the TGI [1] was 4.08 µM. It also gave a CC50 [1, 5] of 9.14 µM, a GI50 (ACHN) of 2.12 µM and a TGI (ACHN) of 4.9 µM. It also gave a CC50 (ACHN; [5]) of 13.5 µM, a GI50 (NCI-H522) of 3.52 µM and a TGI (NCI-H522) of 12.3 µM. The CC50 (NCI-H522; [5]) was greater than 100 µM, the GI50 (786-0) was 1.78 µM and the TGI (786-0) was 3.17 µM. It also gave a CC50 (786-0; [5]) of 5.63 µM, a GI50 (MDA-MB-435) of 2.01 µM and a TGI (MDA-MB-435) of 4.12 µM. The CC50 (MDA-MB-435; [5]) was 8.45 µM, the GI50 (NCI-H322M) was 2.28 µM and the TGI (NCI-H322M) was 5.15 µM. It also gave a CC50 (NCI-H322M; [5]) of 15.4 µM, an IC50 [2] of 29.8 µM and a GI50 (OVCAR-3) of 4.27 µM. The TGI (OVCAR-3) was 16.2 µM, the CC50 (OVCAR-3; [5]) was 80.2 µM and the GI50 (HT-29) was 1.75 µM. The TGI (HT-29) was 3.41 µM, the CC50 (HT-29; [5]) was 6.67 µM and the GI50 (EKVX) was 2.12 µM. It also gave a TGI (EKVX) of 4.72 µM, a CC50 (EKVX; [5]) of 12.3 µM and a GI50 (MOLT-4) of 0.86 µM. It also gave a TGI (MOLT-4) of 2.43 µM, a CC50 (MOLT-4; [5]) of 6.51 µM and an IC50 [3] of 4.4 µM. The GI50 (SF-295) was 4.37 µM, the TGI (SF-295) was 15.9 µM and the CC50 (SF-295; [5]) was 74.7 µM. It also gave a GI50 (SNB-19) of 2.03 µM, a TGI (SNB-19) of 3.66 µM and a CC50 (SNB-19; [5]) of 6.6 µM. It also gave an IC50 [4] of 15.5 µM.
